The values below come from ChEMBL document CHEMBL1154449, “Synthesis, characterization and in vitro antibacterial activity of thiourea and urea derivatives of steroids” (2008).

≈ marks a conversion by molar mass, not a printed value.

The test system of experiment [1] is Staphylococcus aureus. Nature of the experiment: Antibacterial activity against Staphylococcus aureus at 1 mg/disk after 18 hrs at 36 degC by disk diffusion method. The class given is functional. The method in brief:
(§1)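 Disk diffusion. Strains were subcultured in BHI for 18 h at 37 °C, then suspended in saline by McFarland to about […] CFU/mL. The suspension was mixed with sterile antibiotic agar at 40 °C and poured onto plates, and 6.0 mm paper disks were applied. Test compound stock was made in DMSO and diluted to several concentrations applied to disks. Chloramphenicol disks served as positive control and DMSO disks as negative control. Inhibition zone (mm) was read after 18 h at 36 °C.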

In experiment [2] the test system is Streptococcus pyogenes. The experiment is described as follows: Antibacterial activity against Streptococcus pyogenes at 1 mg/disk after 18 hrs at 36 degC by disk diffusion method. The class given is functional. Summed up:
as §1
On the technique in general: In agar diffusion tests the substance spreads into inoculated agar from a disc or well.

For experiment [3], the system named is Salmonella typhimurium. The experiment is described as follows: Antibacterial activity against Salmonella Typhimurium at 1 mg/disk after 18 hrs at 36 degC by disk diffusion method. The class given is functional, Salmonella enterica subsp. enterica serovar Typhimurium. Summed up:
as §1

The test system of experiment [4] is Escherichia coli. The experiment is described as follows: Antibacterial activity against Escherichia coli at 1 mg/disk after 18 hrs at 36 degC by disk diffusion method. Type of experiment: functional. The method in brief: as §1
The subject of experiment [5] is Staphylococcus aureus. Nature of the experiment: Antibacterial activity against Staphylococcus aureus after 18 hrs at 37 degC by microdilution method. The class given is functional. As to conditions: in the assay text read “macrodilution” for “microdilution”. A general note: In broth dilution the organism is exposed to a series of concentrations in liquid medium.

Experiment [6] relates to Streptococcus pyogenes. Nature of the experiment: Antibacterial activity against Streptococcus pyogenes after 18 hrs at 37 degC by microdilution method. The class given is functional. As to conditions: in the assay text read “macrodilution” for “microdilution”.
The subject of experiment [7] is Salmonella typhimurium. Nature of the experiment: Antibacterial activity against Salmonella Typhimurium after 18 hrs at 37 degC by microdilution method. Type of experiment: functional, Salmonella enterica subsp. enterica serovar Typhimurium. Particulars: Salmonella enterica, in the assay text read “macrodilution” for “microdilution”.
Experiment [8] concerns Escherichia coli. Nature of the experiment: Antibacterial activity against Escherichia coli after 18 hrs at 37 degC by microdilution method. Type of experiment: functional.
For experiment [9], the system named is Staphylococcus aureus. The experiment is described as follows: Antibacterial activity against Staphylococcus aureus at 30 ug/disk after 18 hrs at 36 degC by disk diffusion method. Type of experiment: functional. As to conditions: read-out: IZ. The method in brief:
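S. aureus subcultured in BHI medium 18 h at 37 °C, then suspended in saline per McFarland protocol; suspension mixed with sterile antibiotic agar at 40 °C and poured as plates. Paper disks (6.0 mm) loaded with DMSO-dissolved compound at graded concentrations; chloramphenicol disk positive control, DMSO disk negative control. Inhibition zone diameter (mm) read after 18 h at 36 °C.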

The test system of experiment [10] is Streptococcus pyogenes. The experiment is described as follows: Antibacterial activity against Streptococcus pyogenes at 30 ug/disk after 18 hrs at 36 degC by disk diffusion method. Type of experiment: functional. Particulars: read-out: IZ. The method in brief: as §1
Experiment [11] concerns Salmonella typhimurium. The experiment is described as follows: Antibacterial activity against Salmonella Typhimurium at 30 ug/disk after 18 hrs at 36 degC by disk diffusion method. As to conditions: Salmonella enterica, read-out: IZ. The class given is functional, Salmonella enterica subsp. enterica serovar Typhimurium. Summed up:
as §1

The subject of experiment [12] is Escherichia coli. Nature of the experiment: Antibacterial activity against Escherichia coli at 30 ug/disk after 18 hrs at 36 degC by disk diffusion method. The class given is functional. As to conditions: read-out: IZ. The method in brief: as §1

By MIC is commonly meant the lowest concentration that inhibits growth of the organism. Low values mean greater potency, high ones weaker potency. Consider `CC[C@H](/C=C/[C@@H](C)[C@H]1CC[C@H]2[C@@H]3C4=C[C@]5(C[C@@H](OC(C)=O)CC[C@]5(C)[C@H]3CC[C@]12C)NC(=O)N4)C(C)C`, for which the “inhibition zone (IZ)” value in the experiment on Staphylococcus aureus [1] amounted to 14.4 mm; in the experiment on Streptococcus pyogenes [2], 12.4 mm; with Salmonella typhimurium [3], 15.2 mm; in the experiment with Escherichia coli [4] it was 16.3 mm. Also, the MIC in the experiment with Staphylococcus aureus [5] is 64 µg/mL (≈ 125 µM); in the experiment on Streptococcus pyogenes [6], 128 µg/mL (≈ 251 µM); in the experiment on Salmonella typhimurium [7] it was 128 µg/mL (≈ 251 µM); in the experiment with Escherichia coli [8], 64 µg/mL (≈ 125 µM).

Consider `CC[C@H](/C=C/[C@@H](C)[C@H]1CC[C@H]2[C@@H]3C4=C[C@]5(C[C@@H](Cl)CC[C@]5(C)[C@H]3CC[C@]12C)NC(=O)N4)C(C)C`, for which the “inhibition zone (IZ)” value with Staphylococcus aureus [1] came out at 16.8 mm; in the experiment on Streptococcus pyogenes [2], 15.2 mm; with Salmonella typhimurium [3] it was 14.4 mm; with Escherichia coli [4] it was 14.8 mm. The MIC in the experiment on Staphylococcus aureus [5] was found to be 64 µg/mL (≈ 131 µM); against Streptococcus pyogenes [6], 128 µg/mL (≈ 263 µM); in the experiment with Salmonella typhimurium [7], 128 µg/mL (≈ 263 µM); against Escherichia coli [8], 128 µg/mL (≈ 263 µM).

As for `CC[C@H](/C=C/[C@@H](C)[C@H]1CC[C@H]2[C@@H]3C4=C[C@]5(C[C@@H](OC(C)=O)CC[C@]5(C)[C@H]3CC[C@]12C)NC(=S)N4)C(C)C`, the “inhibition zone (IZ)” value in the experiment on Staphylococcus aureus [1] is reported as 22.5 mm; in the experiment with Streptococcus pyogenes [2], 21.6 mm; in the experiment with Salmonella typhimurium [3], 19.4 mm; in the experiment on Escherichia coli [4], 23.4 mm. In addition, the MIC turned out to be 32 µg/mL (≈ 60.7 µM) against Staphylococcus aureus [5], 64 µg/mL (≈ 121 µM) against Streptococcus pyogenes [6], 32 µg/mL (≈ 60.7 µM) with Salmonella typhimurium [7] and 32 µg/mL (≈ 60.7 µM) with Escherichia coli [8].

Regarding `CC[C@H](/C=C/[C@@H](C)[C@H]1CC[C@H]2[C@@H]3C4=C[C@]5(C[C@@H](Cl)CC[C@]5(C)[C@H]3CC[C@]12C)NC(=S)N4)C(C)C`, the “inhibition zone (IZ)” value in the experiment with Staphylococcus aureus [1] is recorded as 19.7 mm; in the experiment on Streptococcus pyogenes [2] it was 23.2 mm; in the experiment on Salmonella typhimurium [3], 18.7 mm; in the experiment with Escherichia coli [4] it was 20.7 mm. The MIC in the experiment on Staphylococcus aureus [5] was found to be 64 µg/mL (≈ 127 µM); in the experiment on Streptococcus pyogenes [6] it was 64 µg/mL (≈ 127 µM); in the experiment on Salmonella typhimurium [7] it was 32 µg/mL (≈ 63.6 µM); against Escherichia coli [8], 32 µg/mL (≈ 63.6 µM).

As to `O=C(N[C@H](CO)[C@H](O)c1ccc([N+](=O)[O-])cc1)C(Cl)Cl` [CHLORAMPHENICOL], the zone of inhibition at 30 µg/disc amounted to 21 mm with Staphylococcus aureus [9], 22.2 mm in the experiment on Streptococcus pyogenes [10], 25.2 mm in the experiment on Salmonella typhimurium [11] and 20 mm in the experiment with Escherichia coli [12].

As to `CC(C)CCC[C@@H](C)[C@H]1CC[C@H]2[C@@H]3CC=C4C[C@@H](O)CC[C@]4(C)[C@H]3CC[C@]12C` [CHOLESTEROL], the “inhibition zone (IZ)” value with Staphylococcus aureus [1] came to 9.2 mm; in the experiment with Streptococcus pyogenes [2] it was 7.8 mm; with Salmonella typhimurium [3] it was 8.2 mm; in the experiment on Escherichia coli [4], 9 mm. Moreover, the MIC against Staphylococcus aureus [5], in the experiment with Streptococcus pyogenes [6], with Salmonella typhimurium [7] and with Escherichia coli [8] was 512 µg/mL (≈ 1320 µM) each time.
